Data: PubChem BioAssay
Records with an inconclusive call do not appear. The source made the active and inactive calls.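 Rule for the calls, unless noted: active = viability at or below 27.92% in each of two runs, the all-compound median minus 4 SD; inconclusive = no clear call, values can overlap the other calls; inactive = the rest.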

Assays:
[1] = S. cerevisiae growth inhibition in permissive medium (OD615), pilot counter-assay for S. cerevisiae lifespan shortening project, permissive growth control (AID 705;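 active = growth inhibition above 25% in both replicates, a cutoff set 3 SD above the mean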); conditions: OD615, 24 h, at 10 µM, active compounds read high
Procedure, shortened: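 System: Engineered DeaD yeast | Buffer or medium: SC raffinose/galactose permissive medium | Doses: 10 µM single dose, 0.25% DMSO | Times: 24 h exposure, 30 °C | Measured by: OD615 turbidity read | Read-out: Yeast growth inhibition indicated by reduced 24 h OD615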

[2] = S. cerevisiae growth inhibition in restrictive medium, OD615, pilot screen, restrictive growth control, yeast lifespan reduction project (AID 706;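 active = growth inhibition above a set limit, 3 SD over mean compound inhibition, in both replicates, cut at about 43% in these data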;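 note: modified DeaD lifespan yeast strain shifted to restrictive glucose medium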); conditions: OD615, 48 h, at 10 µM, active compounds read high
Procedure, shortened: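 Assay system: engineered S. cerevisiae DeaD strain; Buffer or medium: CSMM-D glucose medium; Dosing: 10 µM compound, 0.25% DMSO; Times: cell pre-growth 4 h, compound exposure 48 h, 30 °C; Detection: absorbance (optical density) measured at 615 nm.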

[3] = doxorubicin toxicity protection in MRP-1 cells – H69AR cells, CellTiter-Glo, duplicate, MRP-1 activator project, pilot screen (AID 807;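 active = viability increase at or above a cutoff of the median across tested compounds plus 3 SD, cut at about 8.5% in these data, passing the limit was not always enough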;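 note: compound pretreatment 18-22 h then 72 h combined with doxorubicin; 0% = doxorubicin alone and 100% = vehicle without doxorubicin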); conditions: H69AR viability with doxorubicin, CellTiter-Glo luminescence; at 10 µM; active compounds read high
[4] = viability of HCT116 without oncogenic beta-catenin – human colon tumor cells, pilot screen (AID 823;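 active = cell viability at or below a set limit in both duplicate runs, the limit being the all-compound median minus 4 SD, cut at about 23% in these data, passing the limit was not always enough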;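 note: 0% = wells killed by 20 µM Hyamine and 100% = untreated DMSO cell wells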); conditions: HCT116 beta-catenin knockout viability, CellTiter-Glo, 60 h; at 10 µM; active compounds read low
[5] = viability of PTEN-null HCT116 cells – cell-based, HCT116 clonal line, CellTiter-Glo, pilot screen (AID 824); conditions: HCT116 PTEN-deleted viability, 60 h, at 10 µM, active compounds read low;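 note: 0% = 20 µM Hyamine control and 100% = vehicle cell control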
[6] = RAM pathway blockade in budding yeast – dse1pr::URA3 reporter, 5-FOA selection, pilot screen (AID 869;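 active = inhibition over a set limit, the all-compound mean plus 3 SD, in both replicate runs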;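 note: 0% = DMSO wells with no growth and 100% = 10 µM 1-NA-PP1 with full growth; RAM network block rescues cells from 5-FOA so hits raise OD615 growth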); conditions: S. cerevisiae dse1pr::URA3 5-FOA growth, OD615, 2 d; at 10 µM; active compounds read high; strain carries analog-sensitive mutant Cbk1 kinase
[7] = RAM signaling pathway blockade in yeast – S. cerevisiae, Pdr1DBD-CYC8 efflux-inhibited sensitized strain, primary screen (AID 1298;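 active = RAM network inhibition above 8.4% in each of two replicates, 3 SD over the compound average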;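 note: 0% = DMSO untreated cells without growth and 100% = 10 µM 1-NA-PP1 full growth; higher means more yeast growth rescued from 5-FOA killing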); conditions: S. cerevisiae cbk1-as DSE1-URA3 strain, 5-FOA growth OD615, 2 d; at 50 µM; active compounds read high

CCc1nnc(NC(=O)CN2CCOCC2)s1
inactive: growth inhibition [1] -2.81% | growth inhibition [2] -19.4% | viability increase [3] -1.62% | viability [4] 95.8% | viability [5] 101% | inhibition [6] 1.18% | RAM network inhibition [7] 6.14%

Cc1nc2ncnn2c(C)c1Cc1ccc(Cl)cc1F
inactive: growth inhibition [1] -9.96% | growth inhibition [2] -18.8% | viability increase [3] -1.72% | viability [4] 95.7% | viability [5] 92.2% | inhibition [6] 0.26% | RAM network inhibition [7] 6.16%

Cn1c(=O)c2c(nc(SCCN3CCOCC3)n2Cc2ccccc2Cl)n(C)c1=O
inactive: growth inhibition [1] -14.9% | growth inhibition [2] 1.19% | viability increase [3] -5.35% | viability [4] 91.8% | viability [5] 94.9% | inhibition [6] 0.27% | RAM network inhibition [7] 5%

CCCCn1c(=O)n(CC(=O)Nc2ccc(C)c(Cl)c2)c(=O)c2c1ncn2Cc1ccco1
inactive: growth inhibition [1] -2.46% | growth inhibition [2] -24.8% | viability increase [3] 0.99% | viability [4] 72.2% | viability [5] 72.3% | inhibition [6] 2.23% | RAM network inhibition [7] 1.61%

O=C(NCC1(c2ccccc2)CCOCC1)c1ccc(Br)o1
inactive: growth inhibition [1] -2.18% | growth inhibition [2] -3.91% | viability increase [3] 2.31% | viability [4] 93% | viability [5] 92.3% | inhibition [6] 0.365% | RAM network inhibition [7] 2.97%

COc1ccc(N2CCN(Cc3nc4c(c(=O)[nH]c(=O)n4C)n3Cc3cccc(Cl)c3)CC2)cc1
inactive: growth inhibition [1] -9.21% | growth inhibition [2] -12.3% | viability increase [3] -3.93% | viability [4] 91.6% | viability [5] 77% | inhibition [6] 1.39% | RAM network inhibition [7] 1.83%

Cc1cccc(-c2noc(CCc3ccccc3)n2)c1
inactive: growth inhibition [1] -13.3% | growth inhibition [2] -12% | viability increase [3] 0.39% | viability [4] 102% | viability [5] 98.1% | inhibition [6] 1.13% | RAM network inhibition [7] 2.14%

CCCC(=O)NCCc1cc2ccc(C)c(C)c2[nH]c1=O
inactive: growth inhibition [1] -13% | growth inhibition [2] -25.4% | viability increase [3] -1.61% | viability [4] 103% | viability [5] 97.6% | inhibition [6] 1.91% | RAM network inhibition [7] 4%

O=C(CN1CCOc2ccccc21)NCc1ccc(F)cc1
inactive: growth inhibition [1] -29.5% | growth inhibition [2] 2.98% | viability increase [3] -5.89% | viability [4] 91.4% | viability [5] 85.8% | inhibition [6] 0.305% | RAM network inhibition [7] -0.84%

CC(CCc1ccccc1)NC(=O)c1nnc(Cc2ccc(F)cc2)o1 (configuration not stated)
inactive: growth inhibition [1] -3.78% | growth inhibition [2] 7.46% | viability increase [3] 0% | viability [4] 95.2% | viability [5] 95.2% | inhibition [6] 0.95% | RAM network inhibition [7] 1.1%

O=C(c1ccccc1)N1CCn2c(nc3ccccc32)C1
inactive: growth inhibition [1] 3.33% | growth inhibition [2] 2.58% | viability increase [3] -0.73% | viability [4] 98.2% | viability [5] 98.2% | inhibition [6] 0.5% | RAM network inhibition [7] 6.85%

CCOC(=O)N1CCC(NC(=O)c2cc3c(-c4ccc(Cl)cc4)nn(C)c3s2)CC1
inactive: growth inhibition [1] -2.75% | growth inhibition [2] -2.64% | viability increase [3] -5.61% | viability [4] 91.4% | viability [5] 92.1% | inhibition [6] -0.04% | RAM network inhibition [7] 2.43%

Cc1ccc(Cn2c(CN3CC(C)OC(C)C3)nc3c2c(=O)n(C)c(=O)n3C)cc1 (configuration not stated)
inactive: growth inhibition [1] -5.45% | growth inhibition [2] -10.8% | viability increase [3] -1.28% | viability [4] 96.1% | viability [5] 95.1% | inhibition [6] 2.09% | RAM network inhibition [7] 1.95%

C=CCn1c(C(C)NC(=O)COC)nc2ccccc21 (configuration not stated)
inactive: growth inhibition [1] -2.42% | growth inhibition [2] -4.71% | viability increase [3] -2.08% | viability [4] 98.7% | viability [5] 96.2% | inhibition [6] 0.935% | RAM network inhibition [7] 3.54%

N#CC1=C2SCN(c3ccccc3)CN2C(=O)CC1c1c(Cl)cccc1Cl (configuration not stated)
inactive: growth inhibition [1] -3.85% | growth inhibition [2] 18.9% | viability increase [3] -7.7% | viability [4] 84.3% | viability [5] 93% | inhibition [6] 1.14% | RAM network inhibition [7] 4.42%

COc1ccc(C(=O)c2coc3ccc(O)c(CN4CCOCC4)c23)cc1
inactive: growth inhibition [1] -5.46% | growth inhibition [2] -12% | viability increase [3] -4.42% | viability [4] 77.2% | viability [5] 80.3% | inhibition [6] 1.79% | RAM network inhibition [7] -1.13%

O=C1C=C(N(CCO)CCO)C2(CCCCC2)O1
inactive: growth inhibition [1] -14.1% | growth inhibition [2] -18.7% | viability increase [3] -1.83% | viability [4] 90.1% | viability [5] 96% | inhibition [6] 1.23% | RAM network inhibition [7] 2%

CCOC(=O)C1=C(C)NC(C)=C(C(=O)OCC)C1c1nc2ccccc2[nH]1
inactive: growth inhibition [1] -21.8% | growth inhibition [2] -11.2% | viability increase [3] -1.33% | viability [4] 96.2% | viability [5] 96.3% | inhibition [6] 0.96% | RAM network inhibition [7] 1.43%

COc1ccc(-c2nnc(COc3ccc4ccccc4c3)o2)cc1OC
inactive: growth inhibition [1] -7.47% | growth inhibition [2] -22.7% | viability increase [3] -0.12% | viability [4] 99.7% | viability [5] 91.6% | inhibition [6] 1.22% | RAM network inhibition [7] 8.07%

O=C(C1CCN(S(=O)(=O)c2ccc(F)cc2)CC1)N1CC=C(c2ccccc2)CC1
inactive: growth inhibition [1] -0.895% | growth inhibition [2] -21% | viability increase [3] -2.73% | viability [4] 91% | viability [5] 89.7% | inhibition [6] 1.03% | RAM network inhibition [7] 1.27%

CC1=NC2(CCCc3c2no[n+]3[O-])N(O)C1(C)C (configuration not stated)
inactive: growth inhibition [1] 6.66% | growth inhibition [2] 3.75% | viability increase [3] -1.89% | viability [4] 101% | viability [5] 98.7% | inhibition [6] 1.36% | RAM network inhibition [7] 1.51%

O=C(O)c1cc(S(=O)(=O)N2CCCCCC2)c(Cl)cc1Cl
inactive: growth inhibition [1] -2.36% | growth inhibition [2] -0.81% | viability increase [3] -0.57% | viability [4] 90.4% | viability [5] 101% | inhibition [6] 1.18% | RAM network inhibition [7] 6.2%

Oc1ccccc1CNc1nc2ccccc2n1CCN1CCCCC1
inactive: growth inhibition [1] -15.8% | growth inhibition [2] -9.88% | viability increase [3] -8.6% | viability [4] 52.5% | viability [5] 48.8% | inhibition [6] 2.86% | RAM network inhibition [7] 1.77%

O=C(CSC1=NS(=O)(=O)c2ccccc21)Nc1ccccc1
active: growth inhibition [1] 56.7% | growth inhibition [2] 96.9%
inactive: viability increase [3] -2.73% | viability [4] 94.3% | viability [5] 104% | inhibition [6] -0.07% | RAM network inhibition [7] -0.47%

CC1CCCCN1CCNC(=O)c1cc2c(-c3ccccc3F)nn(C)c2s1 (configuration not stated)
inactive: growth inhibition [1] -3.09% | growth inhibition [2] 0.025% | viability increase [3] -6.73% | viability [4] 48% | viability [5] 59.6% | inhibition [6] 0.095% | RAM network inhibition [7] 5.89%

CCCCOC(=O)CSc1nnc(N)s1
inactive: growth inhibition [1] -4.92% | growth inhibition [2] -1.45% | viability increase [3] -0.86% | viability [4] 105% | viability [5] 96.5% | inhibition [6] 0.205% | RAM network inhibition [7] 6.89%

Cc1c2cn[nH]c(=O)c2c(C)n1Cc1ccc(F)cc1
inactive: growth inhibition [1] -17.7% | growth inhibition [2] -15% | viability increase [3] -3.21% | viability [4] 90.7% | viability [5] 98.5% | inhibition [6] 1.83% | RAM network inhibition [7] 5.11%

C=CCNC(=O)C1CC(=O)N(c2ccc(Br)cc2)C1 (configuration not stated)
inactive: growth inhibition [1] -16.9% | growth inhibition [2] -14.1% | viability increase [3] -1.65% | viability [4] 95.5% | viability [5] 95.3% | inhibition [6] 0.655% | RAM network inhibition [7] 0.56%

Cc1ccc(OCCNC(=O)c2ccccc2N)cc1
inactive: growth inhibition [1] 1.82% | growth inhibition [2] -18.1% | viability increase [3] -2.73% | viability [4] 103% | viability [5] 97.6% | inhibition [6] 0.785% | RAM network inhibition [7] -0.05%

Cc1cc(C)n(-c2nc3ccccc3c3nc(C)nn23)n1
inactive: growth inhibition [1] -10.5% | growth inhibition [2] -2.51% | viability increase [3] -0.57% | viability [4] 104% | viability [5] 101% | inhibition [6] 0.195% | RAM network inhibition [7] 4.75%

CCOC(=O)CSC1=C(C#N)C(c2ccc(C)s2)CC(=O)N1 (configuration not stated)
inactive: growth inhibition [1] -9.3% | growth inhibition [2] -13.3% | viability increase [3] -5.84% | inhibition [6] 1.54% | RAM network inhibition [7] 0.22%
active: viability [4] 15.9% | viability [5] 16%

O=C(COc1ccc(S(=O)(=O)NC2CCCCC2)cc1)Nc1ccc2c(c1)OCCO2
inactive: growth inhibition [1] -2.47% | growth inhibition [2] 4.23% | viability increase [3] -2.05% | viability [4] 84% | viability [5] 70.8% | inhibition [6] 2.25% | RAM network inhibition [7] 5.01%

O=C1c2ccccc2C(O)N1c1ccc(Cl)cc1 (configuration not stated)
inactive: growth inhibition [1] -8.19% | growth inhibition [2] -7.83% | viability increase [3] -0.07% | viability [4] 93.4% | viability [5] 95.5% | inhibition [6] 0.58% | RAM network inhibition [7] 1.49%

CC1CN(CCC(=O)Nc2ccc3c(c2)CCC3)CC(C)O1 (configuration not stated)
inactive: growth inhibition [1] -3.75% | growth inhibition [2] -3.82% | viability increase [3] -0.55% | viability [4] 97.5% | viability [5] 93% | inhibition [6] 0.995% | RAM network inhibition [7] 6.16%

COc1ccc(S(=O)(=O)N2CC(C)N(S(=O)(=O)c3ccc(OC)cc3)CC2C)cc1 (configuration not stated)
inactive: growth inhibition [1] -4.74% | growth inhibition [2] 0.035% | viability increase [3] -2.77% | viability [4] 93.2% | viability [5] 102% | inhibition [6] 1.73% | RAM network inhibition [7] 5.94%

N#Cc1ccc(Oc2cccnc2)cc1C#N
inactive: growth inhibition [1] -13.5% | growth inhibition [2] -20.4% | viability increase [3] -0.76% | viability [4] 100% | viability [5] 97.5% | inhibition [6] 1.49% | RAM network inhibition [7] 2.79%
